Screens: PubChem, several laboratories
CAL PDZ FP-1: human CAL PDZ-peptide interaction inhibition. Q9HD26. purified CAL PDZ, TMR-peptide fluorescence polarization, 1 h. inhibition, % at 20 µM. 0.02% of 330,000 active;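 active = highest replicate inhibition of at least 40%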;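 note: plate controls were DMSO neutral control wells for no effect and unlabeled competitor peptide control wells for full effect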
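Test system: purified CerCALP PDZ construct; Compound dosing: one concentration, 20 µM compound; Also added: TMR-labelled reporter peptide T*-PRC34 bound in PDZ groove; Read-out: inhibition from polarization loss; Controls: unlabelled peptide and DMSO controls; Signal: FP readout, S and P plane fluorescence; Incubation: 1 h at RT.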
ERAP1 HTS inh: inhibitors of human ERAP1 aminopeptidase. Q9NZ08. recombinant ERAP1, Leu-AMC fluorescence, 60 min. inhibition, % at 10.7 µM. 0.15% of 340,000 active. AID 652197;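 active = mean replicate inhibition of at least 30%, or all replicates individually reaching that 30% level; inactive = mean below 30% and not every replicate reaching it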;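 note: 0% = neutral control wells and 100% = L-leucinethiol positive control wells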
Rin1-Abl PPI inh: human Rin1-Abl interaction inhibition; P00519+Q13671; TR-FRET Rin1/Abl binding, biochemical; inhibition, % at 7.35 µM; 0.4% of 360,000 active; in the data active = inhibition above about 5%, passing the limit was not always enough
CAL PDZ FP-2: blocks peptide binding to the human CAL PDZ domain. purified CAL PDZ, TMR-peptide fluorescence polarization, 1 h. AID 602252. 0.92% of 300,000 active. Q9HD26. inhibition, % at 24.9 µM;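 active = mean inhibition of at least 30% with at least half of replicates also reaching 30%; inconclusive = no clear call, values can overlap the other calls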;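 note: 0% = DMSO neutral control and 100% = excess unlabeled competitor peptide PRC23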
ERp5 block: blocks human ERp5 reductase activity on insulin; Q15084; ERp5 insulin aggregation, absorbance 650 nm, 90 min; inhibition, % at 9.99 µM; 0.05% of 350,000 active; AID 651711;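 active = mean replicate inhibition above about 25%, with every replicate also reaching it, limit read from the data, passing the limit was not always enough; inconclusive = only one of those two criteria met; inactive = neither criterion met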
PDI turbidity: blocks human protein disulfide isomerase activity. inhibition, % at 10 µM. 0.052% of 350,000 active. P07237. PDI insulin aggregation turbidity, A650, 90 min;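 active = mean inhibition across replicates of 30% or more, whatever share of single replicates reach that level; inconclusive = mean inhibition below 30% while every single replicate reaches 30%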
Target sequence (P07237 whole entry, looked up): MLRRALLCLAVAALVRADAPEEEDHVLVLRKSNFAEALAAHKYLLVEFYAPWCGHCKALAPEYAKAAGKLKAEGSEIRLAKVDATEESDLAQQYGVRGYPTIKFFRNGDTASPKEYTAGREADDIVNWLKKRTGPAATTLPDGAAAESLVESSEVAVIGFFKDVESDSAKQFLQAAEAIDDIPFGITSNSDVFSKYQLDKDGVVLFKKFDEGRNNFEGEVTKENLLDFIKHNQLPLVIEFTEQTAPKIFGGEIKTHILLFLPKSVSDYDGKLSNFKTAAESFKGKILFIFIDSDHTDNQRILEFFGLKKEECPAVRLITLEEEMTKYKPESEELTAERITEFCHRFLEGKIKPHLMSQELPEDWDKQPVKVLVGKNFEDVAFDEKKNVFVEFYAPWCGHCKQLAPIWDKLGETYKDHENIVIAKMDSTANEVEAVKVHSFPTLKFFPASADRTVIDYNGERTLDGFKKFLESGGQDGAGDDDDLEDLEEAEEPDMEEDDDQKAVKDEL
Numbers without * were called inactive; ? = inconclusive; . = no result given; ! = repeats disagree. Most compounds without a hit are left out; they make up all but 1.1% or so of the library.

SMILES	CAL PDZ FP-1	ERAP1 HTS inh	Rin1-Abl PPI inh	CAL PDZ FP-2	ERp5 block	PDI turbidity
CCOC(=O)C1(Cc2ccc(OC)cc2)CCN(C(=O)CCc2cnccn2)CC1	0.2	.	0.2	76.5*	5.0	3.0
c1ccc(-c2cc(-c3ccc(N4CCOCC4)cc3)nc3ccccc23)cc1	-0.7	.	0.0	37.0*	.	-2.8
COc1ccc(-c2ccc([C@H]3[C@@H](CO)N4C(=O)CN(C(=O)c5ccccc5)C[C@@H]34)cc2)cc1	.	1.4	.	.	-1.7	.
COc1ccc(/C=C2\CN(Cc3ccccc3)C/C(=C\c3ccc(OC)c(O)c3)C2=O)cc1O	-2.7	0.7	4.9	3.0	-0.1	54.5*
COc1ccc(NN=Nc2ccc([N+](=O)[O-])cc2)cc1	0.2	-1.6	-2.5	41.7*	0.1	12.2
CCOc1ccc(/C=C2/SC(=S)N(C(C(=O)O)c3ccccc3)C2=O)cc1OCC (centres undefined)	-1.8	16.7	1.8	7.8	-8.3	14.7
Cc1nc(-c2ccc(C(=O)N3CCOCC3)cc2)cs1	-1.0	.	2.9	-1.0	.	-3.5
COc1ccc(NC(=O)CN2C(=O)NC3(CCCCCC3)C2=O)cc1Cl	0.7	1.1	3.1	2.7	-1.2	2.3
CN(CC1COc2ccccc2O1)C(=O)c1cc(COc2c(F)cccc2F)on1 (centres undefined)	-0.6	-3.1	-1.6	57.0*	-12.5	0.6
Oc1cccc2ccc(/C=C/c3ccccc3Br)nc12	1.2	0.3	-1.9	58.6*	0.9	2.5
CCN1[C@@H]2c3ccc(/C=C/c4ccccc4)c(=O)n3C[C@H]1[C@H](CO)[C@H]2C(=O)N1CCOCC1	.	39.7*	.	.	0.3	.
C[C@@H]1O[C@@H](O[C@@H]2C(=O)c3c(O)cc(O)cc3O[C@H]2c2ccc(O)c(O)c2)[C@H](O)[C@H](O)[C@H]1O	-0.5	-1.4	5.1	-0.9	-0.7	44.4*
C[C@@H]1CCCCO[C@H](CN(C)Cc2ccc(C(=O)O)cc2)[C@@H](C)CN([C@@H](C)CO)C(=O)c2cc(NC(=O)Nc3cccc4ccccc34)ccc2O1	.	-3.4	.	.	4.1	.
Nc1nonc1C(=O)NCCNCc1ccccc1OCc1ccccc1F	-1.4	.	0.9	74.2*	.	12.2
Cc1cc(OCC(=O)NCc2ccccn2)c2c(C)cc(=O)oc2c1	-0.2	5.4	4.3	47.1*	0.9	-2.8
C[n+]1ccccc1/C=C/c1ccc2ncccc2c1	-1.2	40.3*	-4.0	4.1	-1.9	0.9
COCC#Cc1ccc2c(c1)O[C@H](CN(C)S(=O)(=O)c1ccc(C)cc1)[C@@H](C)CN([C@H](C)CO)S2(=O)=O	.	-0.1	.	.	7.2	.
COc1cccc(-c2cc(C(=O)Nc3ccn(Cc4ccc(C)cc4)n3)no2)c1	.	-1.4	1.8	38.1*	-0.5	0.7
O=C(c1ccccc1)N1C[C@@H]2[C@H](c3ccccc31)[C@H](CO)N2Cc1cc(F)ccc1F	.	1.4	.	.	-1.7	.
O=C(Nc1cc(F)ccc1F)N1C[C@@H]2[C@H](c3ccccc31)[C@H](CO)N2Cc1ccncc1	.	-1.9	.	.	-3.3	.
O=C(Nc1cccc(F)c1)N1C[C@@H]2[C@H](c3ccccc31)[C@@H](CO)N2C(=O)c1ccccc1F	.	-4.2	.	.	0.1	.
Cc1noc(C)c1NC(=O)Nc1ccc2c(c1)C(=O)N([C@@H](C)CO)C[C@H](C)[C@@H](CN(C)S(=O)(=O)c1cn(C)cn1)OCCCC[C@H](C)O2	.	0.0	.	.	-2.1	.
COC(=O)C1(C(F)(F)F)N=C(N(C)C)OC(N(C)C)=N1	-1.6	.	-2.0	42.4*	.	13.5
O=C(Nc1ccccc1)c1ccc(S(=O)(=O)NCc2ccco2)cc1	-0.5	.	-0.5	39.1*	.	-7.4
C[C@@H]1CN([C@@H](C)CO)C(=O)c2cc(NC(=O)Nc3ccc(F)cc3)ccc2O[C@@H](C)CCCCO[C@H]1CN(C)S(=O)(=O)c1ccccc1	.	-0.5	.	.	-0.9	.
SMILES	CAL PDZ FP-1	ERAP1 HTS inh	Rin1-Abl PPI inh	CAL PDZ FP-2	ERp5 block	PDI turbidity
C/C=C/c1ccc([C@@H]2[C@H](CO)N[C@H]2CN(CC(C)C)C(=O)c2ccccn2)cc1	.	.	.	.	5.9	.
COc1cccc(C(=O)C2CCCN(C(=O)c3ccccn3)C2)c1 (centres undefined)	1.0	1.0	4.6	73.3*	-3.3	11.1
CCOC(=O)C1=C(C)NC(C)=C(C(=O)OCC)C1C(=O)OCC(=O)NCc1ccccc1	-0.6	16.2	-0.7	.	-3.8	4.0
CC(=O)N(C)C[C@H]1Oc2ncc(C#CC3(O)CCCC3)cc2C(=O)N([C@H](C)CO)C[C@H]1C	.	3.8	.	.	1.8	.
CN1C(=O)c2cc(NC(=O)c3ccc(F)cc3)ccc2OC[C@H]2O[C@@H](CC(=O)N3CCOCC3)CC[C@H]21	.	0.7	.	.	-1.2	.
CCc1nc(N2[C@H](C#N)[C@H](c3ccccc3-c3ccccc3C)[C@H]2CO)sc1C	.	1.0	.	.	-1.2	.
Nn1c(SCC(=O)Nc2ccc(S(N)(=O)=O)cc2)nnc1-c1ccco1	-0.8	2.0	0.8	36.6*	-18.0	-13.3
CCOc1cc(/C=C2\SC(=S)N(C(C(=O)O)c3ccccc3)C2=O)ccc1O (centres undefined)	-3.3	.	1.2	-17.4	0.1	34.6*
Cc1ccc(C(=O)NCCn2cc(SCC(=O)Nc3cc(C)on3)c3ccccc32)cc1	-1.3	8.5	1.7	.	6.9	.
O=C(COC(=O)c1cccc(-n2cnnn2)c1)Nc1c(Cl)cccc1C(F)(F)F	-2.1	1.6	-0.6	61.9*	-2.0	2.0
COC(=O)c1cc2ccsc2n1Cc1cccc(F)c1	0.3	-2.8	-0.5	79.3*	-7.7	0.9
COc1ccccc1-c1ccc2n(c1=O)C[C@@H]1[C@@H](CO)[C@H](C(=O)N3CCN(C)CC3)[C@H]2N1CC1CC1	.	0.7	.	.	-1.6	.
CCCN1[C@@H]2c3cccc(=O)n3C[C@@H]2[C@@H](CO)[C@@H]1C(=O)N[C@H](C)c1ccccc1	.	-1.3	.	.	-6.3	.
COc1ccccc1Oc1nc2c(c(=O)n(Cc3ccccc3F)c(=O)n2C)n1C	-2.3	.	1.4	75.1*	.	-8.9
CCOC(=O)c1sc(-c2ccc(Cl)cc2Cl)nc1O	0.2	-9.8	-0.1	49.2*	3.5	-4.8
COc1cc(OC)c(N(C)S(=O)(=O)c2cccc(C(=O)OCC(=O)N3CCOCC3)c2)cc1Cl	6.9	1.2	-3.6	32.4*	-2.2	3.3
CN(CCO)c1nc(N)c2c(N)nc3c(c2c1C#N)CC(=O)N3Cc1cccs1	0.1	-1.9	-0.5	122.9*	0.1	13.1
N#C[C@@H]1[C@@H](c2ccccc2C2=CCCC2)[C@@H](CO)N1C(=O)NC1CCCC1	.	1.3	.	.	-1.0	.
CN(C)c1ccc(N=Nc2ccc(S(N)(=O)=O)cc2)cc1	-0.7	-1.1	-9.5	44.5*	5.1	-2.3
Cc1cc(C)c(NC(=O)CSc2nc(=O)n(CCN3CCOCC3)c3c2CCCC3)c(C)c1	-3.5	1.1	0.4	-10.1	-3.8	-0.6
